ChEMBL document CHEMBL3227952, “Potential organ- or tumor-imaging agents. 18. Radioiodinated diamines and bisquaternaries” (J Med Chem, 1979)

Tests used:
[1] = test system: Blood; experiment: Drug uptake in Sprague-Dawley rat blood at 11.9 to 12.1 uCi, iv after 2 hrs by liquid scintillation counting; type: ADME, organism-based; details: in vivo
[2] = test system: Kidney; experiment: Drug uptake in Sprague-Dawley rat kidney at 11.9 to 12.1 uCi, iv after 0.5 hrs by liquid scintillation counting; type: ADME, organism-based; details: in vivo
[3] = test system: Spleen; experiment: Drug uptake in Sprague-Dawley rat spleen at 11.9 to 12.1 uCi, iv after 0.5 hrs by liquid scintillation counting; type: ADME, organism-based; details: in vivo
[4] = test system: Spleen; experiment: Drug uptake in Sprague-Dawley rat spleen at 11.9 to 12.1 uCi, iv after 2 hrs by liquid scintillation counting; type: ADME, organism-based; details: in vivo, in the assay text read “well-scintillation gamma counting” for “liquid scintillation counting”
How it was run: (§1)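 Five rats per time point were exsanguinated under ether. Organs were excised, rinsed, blotted and weighed. Duplicate samples were counted in a well-scintillation gamma counter (87% efficiency). Results are % administered dose/g, mean ± SEM.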

[5] = test system: Lung; experiment: Drug uptake in Sprague-Dawley rat lung at 11.9 to 12.1 uCi, iv after 0.5 hrs by liquid scintillation counting; type: ADME, organism-based; details: in vivo
[6] = test system: Testes; experiment: Drug uptake in Sprague-Dawley rat testes at 11.9 to 12.1 uCi, iv after 0.5 hrs by liquid scintillation counting; type: ADME, organism-based, Testis; details: in vivo; how it was run: as §1
[7] = test system: Adrenal; experiment: Drug uptake in Sprague-Dawley rat adrenal at 11.9 to 12.1 uCi, iv after 0.5 hrs by liquid scintillation counting; type: ADME, organism-based, Adrenal gland; details: in vivo
[8] = test system: Liver; experiment: Drug uptake in Sprague-Dawley rat liver at 11.9 to 12.1 uCi, iv after 0.5 hrs by liquid scintillation counting; type: ADME, organism-based; details: in vivo; how it was run: as §1
[9] = test system: Adrenal; experiment: Drug uptake in Sprague-Dawley rat adrenal at 11.9 to 12.1 uCi, iv after 2 hrs by liquid scintillation counting; type: ADME, organism-based, Adrenal gland; details: in vivo
How it was run: (§2)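 Dosing was by tail vein under ether. Five rats were killed by exsanguination at each time. Organs were rinsed, blotted and weighed, with duplicate samples in cellulose acetate capsules. Samples were counted in a well-scintillation gamma counter at 87% efficiency. Results are % administered dose/g, mean ± SEM.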

[10] = test system: Kidney; experiment: Drug uptake in Sprague-Dawley rat kidney at 11.9 to 12.1 uCi, iv after 2 hrs by liquid scintillation counting; type: ADME, organism-based; details: in vivo, in the assay text read “gamma counting” for “liquid scintillation counting”; how it was run: as §1
[11] = test system: Heart; experiment: Drug uptake in Sprague-Dawley rat heart at 11.9 to 12.1 uCi, iv after 0.5 hrs by liquid scintillation counting; type: ADME, organism-based; details: in vivo
[12] = Drug uptake in Sprague-Dawley rat bone marrow at 11.9 to 12.1 uCi, iv after 2 hrs by liquid scintillation counting; type: ADME, organism-based; details: in vivo
[13] = Drug uptake in Sprague-Dawley rat diaphragm at 11.9 to 12.1 uCi, iv after 2 hrs by liquid scintillation counting; type: ADME, organism-based; details: in vivo
[14] = Drug uptake in Sprague-Dawley rat dorsolateral prostate at 11.9 to 12.1 uCi, iv after 2 hrs by liquid scintillation counting; type: ADME, organism-based, Prostate gland; details: in vivo
[15] = Drug uptake in Sprague-Dawley rat dorsolateral prostate at 11.9 to 12.1 uCi, iv after 0.5 hrs by liquid scintillation counting; type: ADME, organism-based, Prostate gland; details: in vivo
[16] = test system: Pituitary gland; experiment: Drug uptake in Sprague-Dawley rat pituitary at 11.9 to 12.1 uCi, iv after 0.5 hrs by liquid scintillation counting; type: ADME, organism-based; details: in vivo
[17] = test system: Pancreas; experiment: Drug uptake in Sprague-Dawley rat pancreas at 11.9 to 12.1 uCi, iv after 2 hrs by liquid scintillation counting; type: ADME, organism-based; details: in vivo, in the assay text read “well-scintillation gamma counting” for “liquid scintillation counting”; how it was run: as §1
[18] = Drug uptake in Sprague-Dawley rat ventral prostate at 11.9 to 12.1 uCi, iv after 2 hrs by liquid scintillation counting; type: ADME, organism-based, Prostate gland; details: in vivo; how it was run: as §1
[19] = test system: Blood; experiment: Drug uptake in Sprague-Dawley rat blood at 11.9 to 12.1 uCi, iv after 0.5 hrs by liquid scintillation counting; type: ADME, organism-based; details: in vivo
[20] = test system: Duodenum; experiment: Drug uptake in Sprague-Dawley rat duodenum at 11.9 to 12.1 uCi, iv after 2 hrs by liquid scintillation counting; type: ADME, organism-based; details: in vivo, in the assay text read “gamma counting” for “liquid scintillation counting”; how it was run: as §2
[21] = test system: Testes; experiment: Drug uptake in Sprague-Dawley rat testes at 11.9 to 12.1 uCi, iv after 2 hrs by liquid scintillation counting; type: ADME, organism-based, Testis; details: in vivo, in the assay text read “well-scintillation gamma counting” for “liquid scintillation counting”; how it was run: as §1
[22] = test system: Pituitary gland; experiment: Drug uptake in Sprague-Dawley rat pituitary at 11.9 to 12.1 uCi, iv after 2 hrs by liquid scintillation counting; type: ADME, organism-based; details: in vivo, in the assay text read “well-scintillation gamma counting” for “liquid scintillation counting”; how it was run: as §1
[23] = test system: Thyroid gland; experiment: Drug uptake in Sprague-Dawley rat thyroid at 11.9 to 12.1 uCi, iv after 0.5 hrs by liquid scintillation counting; type: ADME, organism-based; details: in vivo; how it was run: as §1
[24] = test system: Brain; experiment: Drug uptake in Sprague-Dawley rat brain at 11.9 to 12.1 uCi, iv after 2 hrs by liquid scintillation counting; type: ADME, organism-based; details: in vivo
[25] = test system: Brain; experiment: Drug uptake in Sprague-Dawley rat brain at 11.9 to 12.1 uCi, iv after 0.5 hrs by liquid scintillation counting; type: ADME, organism-based; details: in vivo
[26] = test system: Pancreas; experiment: Drug uptake in Sprague-Dawley rat pancreas at 11.9 to 12.1 uCi, iv after 0.5 hrs by liquid scintillation counting; type: ADME, organism-based; details: in vivo; how it was run: as §1
[27] = Drug uptake in Sprague-Dawley rat diaphragm at 11.9 to 12.1 uCi, iv after 0.5 hrs by liquid scintillation counting; type: ADME, organism-based; details: in vivo; how it was run: as §2
[28] = test system: Duodenum; experiment: Drug uptake in Sprague-Dawley rat duodenum at 11.9 to 12.1 uCi, iv after 0.5 hrs by liquid scintillation counting; type: ADME, organism-based; details: in vivo
[29] = Drug uptake in Sprague-Dawley rat bone marrow at 11.9 to 12.1 uCi, iv after 0.5 hrs by liquid scintillation counting; type: ADME, organism-based; details: in vivo; how it was run: as §2
[30] = test system: Liver; experiment: Drug uptake in Sprague-Dawley rat liver at 11.9 to 12.1 uCi, iv after 2 hrs by liquid scintillation counting; type: ADME, organism-based; details: in vivo, in the assay text read “gamma counting” for “liquid scintillation counting”; how it was run: as §1
[31] = test system: Thyroid gland; experiment: Drug uptake in Sprague-Dawley rat thyroid at 11.9 to 12.1 uCi, iv after 2 hrs by liquid scintillation counting; type: ADME, organism-based; details: in vivo, in the assay text read “well-scintillation gamma counting” for “liquid scintillation counting”; how it was run: as §1
[32] = test system: Heart; experiment: Drug uptake in Sprague-Dawley rat heart at 11.9 to 12.1 uCi, iv after 2 hrs by liquid scintillation counting; type: ADME, organism-based; details: in vivo, in the assay text read “gamma counting” for “liquid scintillation counting”; how it was run: as §2
[33] = test system: Lung; experiment: Drug uptake in Sprague-Dawley rat lung at 11.9 to 12.1 uCi, iv after 2 hrs by liquid scintillation counting; type: ADME, organism-based; details: in vivo, in the assay text read “gamma counting” for “liquid scintillation counting”; how it was run: as §1
[34] = Drug uptake in Sprague-Dawley rat ventral prostate at 11.9 to 12.1 uCi, iv after 0.5 hrs by liquid scintillation counting; type: ADME, organism-based, Prostate gland; details: in vivo

CN(C)Cc1ccc(CN(C)C)c([125I])c1
Drug uptake [1]: 0.038 % ID/g | Drug uptake [2]: 3.598 % ID/g | Drug uptake [3]: 1.402 % ID/g | Drug uptake [4]: 1.511 % ID/g | Drug uptake [5]: 1.993 % ID/g | Drug uptake [6]: 0.154 % ID/g | Drug uptake [7]: 2.287 % ID/g | Drug uptake [8]: 1.069 % ID/g | Drug uptake [9]: 1.84 % ID/g | Drug uptake [10]: 2.225 % ID/g | Drug uptake [11]: 0.367 % ID/g | Drug uptake [12]: 0.569 % ID/g | Drug uptake [13]: 0.114 % ID/g | Drug uptake [14]: 0.614 % ID/g | Drug uptake [15]: 0.657 % ID/g | Drug uptake [16]: 0.899 % ID/g | Drug uptake [17]: 0.349 % ID/g | Drug uptake [18]: 0.588 % ID/g | Drug uptake [19]: 0.05 % ID/g | Drug uptake [20]: 0.349 % ID/g | Drug uptake [21]: 0.163 % ID/g | Drug uptake [22]: 0.684 % ID/g | Drug uptake [23]: 5.001 % ID/g | Drug uptake [24]: 1.255 % ID/g | Drug uptake [25]: 1.791 % ID/g | Drug uptake [26]: 0.737 % ID/g | Drug uptake [27]: 0.241 % ID/g | Drug uptake [28]: 1.053 % ID/g | Drug uptake [29]: 0.483 % ID/g | Drug uptake [30]: 1.042 % ID/g | Drug uptake [31]: 3.114 % ID/g | Drug uptake [32]: 0.174 % ID/g | Drug uptake [33]: 1.065 % ID/g | Drug uptake [34]: 0.673 % ID/g
